Assay results of several laboratories.

| SMILES | assay | test system | conditions | quantity | value |
| --- | --- | --- | --- | --- | --- |
| CCOC(=O)c1c(NC(=O)CNC(C)C)sc2c1CCCCC2 |  | male mouse, brain | intraperitoneal, 100 mg/kg, single dose | half-life | 2.06 h |
| Cc1ncsc1-c1ccc([C@H](CC(=O)NCCOCCOCCOCCOCCOCCC(=O)N2CCC(Nc3cc(C(=O)NC[C@H](O)CN4CCc5ccccc5C4)ncn3)CC2)NC(=O)[C@@H]2C[C@@H](O)CN2C(=O)[C@@H](NC(=O)C2(F)CC2)C(C)(C)C)cc1 |  | male Swiss mouse, plasma | intraperitoneal, 50 mg/kg, 8 h, single dose | concentration | > 200 nM |
| COc1cc(C(=O)c2nc(-c3cccc4[nH]ccc34)c[nH]2)cc(OC)c1OC |  | male CD-1 mouse, plasma | intraperitoneal, 15 mg/kg | half-life | 0.95 h |
| CN(C)C1(CNC(=O)c2ccc3c(c2)CCN3C(=O)c2ccccc2)CCOCC1 |  | male C57BL/6 mouse, brain | intraperitoneal, 50 mg/kg, 2 h | concentration | 39 ng/g |
| CC(C)[C@]12O[C@H]1[C@@H]1O[C@]13[C@]1(O[C@H]1C[C@H]1C4=C(CC[C@@]13C)C(=O)OC4)[C@@H]2O |  | SCID mouse, plasma | intravenous, 0.6 mg/kg | half-life | 0.16 h |
| CC(C)CC(=O)OC[C@H]1O[C@@](C#N)(c2ccc3c(N)ncnn23)[C@H](O)[C@@H]1O | metabolic stability | dog, hepatocytes | 5 µM | hepatocyte CLint | > 318 µL/min/10⁶ cells |
| Cc1[nH]c(C)c(S(=O)(=O)Nc2ccc(S(F)(F)(F)(F)F)cc2)c1C(=O)N1CCC(F)(F)C1 |  | mouse, plasma | intraperitoneal, 40 mg/kg | half-life | 2.64 h |
| CC(C)=CCC[C@](C)(O[C@@H]1O[C@H](CO)[C@@H](O)[C@H](O)[C@H]1O)[C@H]1CC[C@]2(C)[C@@H]1[C@H](O)C[C@@H]1[C@@]3(C)CC[C@H](O)C(C)(C)[C@@H]3CC[C@]12C |  | mouse, plasma | oral, 10 mg/kg | half-life | 14 h |
